Publication PMC3878182 (Xenobiotica; the fate of foreign compounds in biological …, 2013)

What was measured:
liver tissue slices [1] = test: Formation of hydroxylated PCB 136 metabolites in liver tissue slices; assay type: in vitro ADME, Sprague-Dawley rats; conditions: for ΣOH-PCB as percent of PCB 136: PCB 136 5 μM (10 nmol), 2 h, slices plus medium
liver tissue slices [2] = test: PCB 136 levels and partitioning in liver tissue slice incubations; assay type: in vitro ADME, Sprague-Dawley rats
How it was run: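 Two liver slices were placed in 2 mL K-H buffer and given test compound (final 5 μM; 10 nmol per incubation; DMSO) for 2 h at 37 °C, 5% CO2/95% air. Slices were washed in cold buffer and homogenized. Medium and homogenate were quantified by GC-63Ni-μECD (DB1-MS column); calibration was linear over 1–1000 ng/mL. Slice levels are per mg protein and as % of dose. n=2 or 3 animals, triplicate incubations, mean ± SD.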

ryanodine receptor (RyR) = conditions: ref Pessah et al., 2006; cited from earlier work
liver tissue slices [3] = test: Liver slice viability; assay type: cell-based, Sprague-Dawley rats
How it was run: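 Liver slices came from adult rats, either naive or pretreated with PB or DEX, taken 24 h after the last dose into cold Krebs-Henseleit buffer, pH 7.5. Two slices per vial in 2 mL buffer received test compound (final 5 μM) or DMSO, 2 h, 37 °C, 5 % CO2/95 % air. LDH in medium and homogenate gave % release = A1×D1/(A1×D1+A2×D2); viable was <30 %.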

[4] = system: hippocampal slice cultures; test: LDH release in hippocampal slice cultures; assay type: cell-based, Sprague Dawley rats (PND4 pups); conditions: PCB 136 ≤ 5 μM for 14 d
How it was run: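 Hippocampi from PND4 pups of timed-pregnant Sprague Dawley rats were cultured as slices. From 5 DIV, racemic test compound or vehicle (0.1 % DMSO) was added to 1 mL medium, renewed every 2 days for 14 days. LDH release was measured with a membrane-integrity fluorescence kit. Mean ± SEM, n = 2 wells per group.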

[5] = system: hippocampal slice cultures; test: Propidium iodide; assay type: cell-based, Sprague Dawley rats (PND4 pups)
[6] = system: hippocampal tissue slices; test: PCB 136 levels in hippocampal tissue slice cultures relative to medium; assay type: in vitro ADME, Sprague Dawley rats (PND4 pups); conditions: for Medium-to-tissue slice ratio of PCB 136: day 14
How it was run: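 Hippocampi from PND4 rat pups were cultured as slices. From 5 DIV, racemic test compound (5 μM; vehicle 0.1% DMSO) was added to 1 mL medium per well, renewed every 2 days for 14 days. Medium from each change and slices at day 14 were stored at −20 °C and analysed. The medium-to-slice ratio was taken at day 14.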

CYP1A2 = test: Hepatic P450 transcript levels; assay type: in vivo, Sprague-Dawley rats; conditions: liver slices from male rats
[7] = Effect of inducer treatment on body and liver weights of rats; assay type: in vivo, Sprague-Dawley rats; conditions: i.p. inducer treatment
CYP3A2 = test: Hepatic P450 transcript levels; assay type: in vivo, Sprague-Dawley rats; conditions: liver slices from male rats
[8] = DEX-treated female rats, PCB 136 5 μM (10 nmol), 2 h, 37°C
[9] = DEX-treated male rats, PCB 136 5 μM (10 nmol), 2 h, 37°C
[10] = PB-treated female rats, PCB 136 5 μM (10 nmol), 2 h, 37°C
[11] = PB-treated male rats, PCB 136 5 μM (10 nmol), 2 h, 37°C
[12] = naïve control (CTL) female rats, PCB 136 5 μM (10 nmol), 2 h, 37°C
[13] = naïve control (CTL) male rats, PCB 136 5 μM (10 nmol), 2 h, 37°C

Clc1ccc(Cl)c(-c2c(Cl)ccc(Cl)c2Cl)c1Cl [PCB 136, 2,2′,3,3′,6,6′-hexachlorobiphenyl]
ΣOH-PCB as percent of PCB 136 (liver tissue slices [1]; DEX-treated female rats): 2.7 ± 1.3% | ΣOH-PCB as percent of PCB 136 (liver tissue slices [1]; PB-treated female rats): 5.3 ± 1.1% | ΣOH-PCB as percent of PCB 136 (liver tissue slices [1]; PB-treated male rats): 11 ± 2.7% | Percent of total PCB 136 metabolized to OH-PCBs (liver tissue slices [1]; liver slices from female rats, within 2 h): ≤ 5% | Percent of total PCB converted to OH-PCBs (liver tissue slices [1]; liver slices from male rats): at least 11% | ΣOH-PCB as percent of PCB 136 (liver tissue slices [1]; naïve control (CTL) male rats): 1.1 ± 0.4% | PCB 136 in medium (liver tissue slices [2]; [8]): 6.7 ± 0.7 nmol | PCB 136 in tissue slices (liver tissue slices [2]; [8]): 2.1 ± 0.3 nmol | PCB 136 in tissue slices (liver tissue slices [2]; DEX-treated female rats, PCB 136 5 μM, 2 h): 42 ± 14 ng/mg protein | PCB 136 in medium (liver tissue slices [2]; [9]): 5.7 ± 0.3 nmol | PCB 136 in tissue slices (liver tissue slices [2]; [9]): 1.8 ± 0.4 nmol | PCB 136 in tissue slices (liver tissue slices [2]; DEX-treated male rats, PCB 136 5 μM, 2 h): 27 ± 7 ng/mg protein | PCB 136 in medium (liver tissue slices [2]; [10]): 9.5 ± 0.5 nmol | PCB 136 in tissue slices (liver tissue slices [2]; [10]): 2.5 ± 0.4 nmol | PCB 136 in tissue slices (liver tissue slices [2]; PB-treated female rats, PCB 136 5 μM, 2 h): 53 ± 10 ng/mg protein | PCB 136 in medium (liver tissue slices [2]; [11]): 8.6 ± 0.4 nmol | PCB 136 in tissue slices (liver tissue slices [2]; [11]): 1.3 ± 0.3 nmol | PCB 136 in tissue slices (liver tissue slices [2]; PB-treated male rats, PCB 136 5 μM, 2 h): 21 ± 6 ng/mg protein | Percent of total PCB 136 associated with liver tissue slices (liver tissue slices [2]; both sexes, all treatment groups): 13–25% | PCB 136 in tissue slices as percent of total PCB 136 dose added (liver tissue slices [2]; female liver slices, 2 h): 21–25% | PCB 136 in tissue slices as percent of total PCB 136 dose (liver tissue slices [2]; male liver slices, 2 h): 13–23% | PCB 136 in medium (liver tissue slices [2]; [12]): 8.5 ± 0.1 nmol | PCB 136 in tissue slices (liver tissue slices [2]; [12]): 2.4 ± 0.5 nmol | PCB 136 in tissue slices (liver tissue slices [2]; naïve control (CTL) female rats, PCB 136 5 μM, 2 h): 45 ± 15 ng/mg protein | PCB 136 in medium (liver tissue slices [2]; [13]): 6.3 ± 0.3 nmol | PCB 136 in tissue slices (liver tissue slices [2]; [13]): 2.3 ± 0.1 nmol | PCB 136 in tissue slices (liver tissue slices [2]; naïve control (CTL) male rats, PCB 136 5 μM, 2 h): 33 ± 5 ng/mg protein | RyR activity / sensitization (ryanodine receptor (RyR)): RyR active | Acute toxicity to liver slices (liver tissue slices [3]; 2 h incubation with PCB 136 at 5 μM): not acutely toxic | LDH release to the medium (liver tissue slices [3]; all slices used in the PCB 136 metabolism experiments, 2 h incubation): 13.2 ± 6.6% | LDH release (liver tissue slices [3]; slices treated with PCB 136 5 μM, 2 h): 13.1 ± 6.6% | LDH release relative to vehicle controls [4]: did not significantly alter LDH release | PI uptake (confocal images) ([5]; PCB 136 at 5 μM for 14 days vs vehicle): no significant differences | PI uptake ([5]; racemic PCB 136 at 5 or 10 μM, 3 d exposure from 5 DIV, vs vehicle): had no significant effect on PI uptake | PCB 136 in slices as percent of the PCB 136 (1.8 μg) added on day 12 ([6]; female pups): 1.5 ± 0.8% | Average PCB 136 amount associated with the tissue slices ([6]; female pups, after 14 days): 27 ± 15 ng | Medium-to-tissue slice ratio of PCB 136 ([6]; female pups): 24 ± 8 | PCB 136 in slices as percent of total PCB dose added ([6]; female pups, total dose 12.6 μg): 0.2% | PCB 136 in slices as percent of the PCB 136 (1.8 μg) added on day 12 ([6]; male pups): 1.8 ± 0.3% | PCB 136 amount associated with tissue slices ([6]; male pups, after 14 days): 32 ± 6 ng | Medium-to-tissue slice ratio of PCB 136 ([6]; male pups): 26 ± 10 | PCB 136 in slices as percent of total PCB dose ([6]; male pups, total dose 12.6 μg): 0.3% | Average PCB 136 concentration in the incubation medium ([6]; slice cultures from female pups, 5 μM racemic PCB 136, 14 days): 830 ± 80 ng/mL | Average PCB 136 levels in the incubation medium ([6]; slice cultures from male pups, 5 μM racemic PCB 136, 14 days): 570 ± 220 ng/mL

CCC1(c2ccccc2)C(=O)NC(=O)NC1=O [Phenobarbital (PB), phenobarbital]
CYP1A2 transcript level vs CTL (CYP1A2): not changed | Liver weight ([7]; female rats): 10.1 ± 0.4 g | Liver-to-final body weight ratio ([7]; female rats): 4.5 ± 0.2 | Percent change in body weight ([7]; female rats): 5.5 ± 1.3% | Liver weight ([7]; male rats): 16.0 ± 2.0 g | Liver-to-final body weight ratio ([7]; male rats): 5.3 ± 0.9 | Percent change in body weight ([7]; male rats): −2.0 ± 7.0% | CYP3A2 transcript level vs CTL (CYP3A2): significantly induced by DEX but not PB
